Results on 1 molecule are retold here after ChEMBL document CHEMBL4706762, “Massively Parallel Optimization of the Linker Domain in Small Molecule Dimers Targeting a Toxic r(CUG) Repeat Expansion” (ACS Med Chem Lett, 2021).

As a reminder, the EC50 is the concentration that produces a half-maximal response.

For assay [1], the system named is r(CUG) repeat expansion. The assay is described as follows: Binding affinity to MAP3K4 r(CUG)11 RNA repeat in DM1 patient-derived myotubes at 1 uM measured after 48 hrs by RT-qPCR analysis. The assay is classed as tissue-based. As to conditions: Homo sapiens, Myotube. In outline:
(§1)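 Transcript levels, either DMPK or r(CUG) repeat-containing mRNAs, quantified by RT-qPCR in treated DM1 myotubes; n = 6, one-way ANOVA.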
For orientation: Quantitative PCR measures a nucleic acid by following its amplification.

Assay [2] concerns r(CUG) repeat expansion. Put plainly: Binding affinity to CASK r(CUG)16 RNA repeat in DM1 patient-derived myotubes at 1 uM measured after 48 hrs by RT-qPCR analysis. As to conditions: Homo sapiens, Myotube. In outline: as §1
Assay [3] relates to Myotube. Put plainly: Effect on alternative splicing of MAP4K4 exon 22a in DM1-patient derived myotubes at 0.04 to 1 uM measured after 48 hrs by RT-qPCR analysis. In kind it is functional. As to conditions: Homo sapiens, dose 0.04-1 µM.
Assay [4] deals with r(CUG) repeat expansion. Put plainly: Binding affinity to wild-type DMPK r(CUG)20 RNA repeat in DM1 patient-derived myotubes at 1 uM measured after 48 hrs by RT-qPCR analysis. As to conditions: Homo sapiens, Myotube. In outline:
as §1

For assay [5], the system named is r(CUG) repeat expansion. The assay is described as follows: Binding affinity to r(CUG)exp RNA repeat in DM1-patient derived myotubes assessed as reduction in number of r(CUG)exp-MBNL1 foci at 1 uM measured after 48 hrs by RNA fluorescence in situ hybridization assay. Further details: scale not given: the % may be the effect or the level left. As to conditions: Homo sapiens, Myotube. In outline: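 Nuclear foci counted in DM1 myotubes by confocal imaging: MBNL1 by immunofluorescence, r(CUG)exp by RNA FISH. Foci per nucleus from 40 nuclei per replicate, n = 3; Student's t-test.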

Assay [6] concerns r(CUG) repeat expansion. The assay is described as follows: Binding affinity to r(CUG)exp RNA repeat in DM1-patient derived myotubes assessed as improvement in MBNL1 exon 5 splicing defect at 0.04 to 1 uM measured after 48 hrs by RT-qPCR analysis relative to control. As to conditions: Homo sapiens, Myotube, dose 0.04-1 µM. The assay is classed as tissue-based. A digest of the protocol: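 Dose–response for MBNL1 exon 5 splicing rescue in DM1 patient myotubes (1300 r(CUG) repeats) after 48 h treatment; n = 6, SD, one-way ANOVA.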

Assay [7] has as its system r(CUG) repeat expansion. The assay is described as follows: Binding affinity to [5'-32P]-r(CUG)10 RNA (unknown origin) assessed as induction of RNA cleavage at 5 uM measured after 24 hrs by gel electrophoresis method relative to control. In kind it is nucleic-acid assay. In outline:
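5′-radiolabeled r(CUG)10 incubated with agent; cleavage fragments resolved by gel electrophoresis; n = 3, one-way ANOVA.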

Assay [8] has as its system r(CUG) repeat expansion. Put plainly: Binding affinity to LRP8 r(CUG)11 RNA repeat repeat in DM1 patient-derived myotubes at 1 uM measured after 48 hrs by RT-qPCR analysis. The following applies: Homo sapiens, Myotube. In outline:
as §1

For assay [9], the system named is r(CUG) repeat expansion. The assay is described as follows: Binding affinity to SORCS2 r(CUG)7 RNA repeat in DM1 patient-derived myotubes at 1 uM measured after 48 hrs by RT-qPCR analysis. The following applies: Homo sapiens, Myotube. In outline:
as §1

The test system of assay [10] is r(CUG) repeat expansion. Put plainly: Binding affinity to SCUBE2 r(CUG)7 RNA repeat in DM1 patient-derived myotubes at 1 uM measured after 48 hrs by RT-qPCR analysis. The following applies: Homo sapiens, Myotube. In outline: as §1
The test system of assay [11] is Myotube. Put plainly: Effect on MBNL1 exon 5 splicing in wild type human myotubes at 0.04 to 1 uM measured after 48 hrs by RT-qPCR analysis. As to conditions: dose 0.04-1 µM. In kind it is functional.
The test system of another assay is Nucleic Acid. Put plainly: Binding affinity to r(CG)8 RNA repeat (unknown origin) measured after 10 mins by fluorescence assay. In kind it is nucleic-acid assay.
Assay [12] can be described thus: Reduction in DMPK transcription in DM1-patient derived myotubes at 0.04 to 1 uM measured after 48 hrs by RT-qPCR analysis. In kind it is functional, Homo sapiens, Myotube. More on the design: scale not given: the % may be the effect or the level left. As to conditions: dose 0.04-1 µM. In outline:
as §1

Assay [13] concerns Myotube. The assay is described as follows: Effect on DMPK transcription in wild type human myotubes at 0.04 to 1 uM measured after 48 hrs by RT-qPCR analysis. The assay is classed as functional. The following applies: dose 0.04-1 µM.
Assay [14] concerns the target r(CUG) repeat expansion. The assay is described as follows: Binding affinity to r(CUG)12 RNA repeat (unknown origin) measured after 10 mins by fluorescence assay. In kind it is nucleic-acid assay.

Activity calls are given as the source filed them. The calls are words filed in the database; no cut-off is given here. Some results are limits rather than exact numbers.

Turning to `CNCCCCN(CC(=O)N(CCN)CC(=O)N(CCCNC(=O)CCCOc1cccc(-c2nc3ccc(-c4nc5cc(N6CCN(C)CC6)ccc5[nH]4)cc3[nH]2)c1)CC(=O)NCCCCCC(=O)NCCCCNCCCNC(=O)c1csc(-c2csc(CCNC(=O)[C@@H](NC(=O)[C@@H](C)[C@H](O)[C@@H](C)NC(=O)[C@@H](NC(=O)c3nc([C@H](CC(N)=O)NC[C@H](N)C(N)=O)nc(N)c3C)[C@@H](O[C@@H]3O[C@@H](CO)[C@@H](O)[C@H](O)[C@@H]3O[C@@H]3O[C@H](CO)[C@@H](O)[C@H](OC(N)=O)[C@@H]3O)c3cnc[nH]3)[C@@H](C)O)n2)n1)C(=O)CN(C)C(=O)CN(CCCn1ccnc1)C(=O)CCCOc1cccc(-c2nc3ccc(-c4nc5cc(N6CCN(C)CC6)ccc5[nH]4)cc3[nH]2)c1`, the outcome with r(CUG) repeat expansion [1], with r(CUG) repeat expansion [2], in the assay on Myotube [3], with r(CUG) repeat expansion [4], with r(CUG) repeat expansion [8] and with r(CUG) repeat expansion [9] was inactive. Moreover, the outcome in the assay with r(CUG) repeat expansion [10], in the assay with Myotube [11], in the assay with Nucleic Acid and in the assay on Myotube [13] was inactive. Besides, the Activity was 30% with r(CUG) repeat expansion [5], 30% with r(CUG) repeat expansion [6], above 70% with r(CUG) repeat expansion [7] and 35% in assay [12]. On r(CUG) repeat expansion [14], this molecule came in with a concentration for a half-maximal effect (EC50) of 120 nM.
